PDI turbidity: PDI (human) enzyme inhibition; P07237; PDI insulin aggregation turbidity, A650, 90 min; inhibition, % at 10 µM; actives 0.052% (n = 350,000); AID 588391;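 active means mean inhibition across replicates of 30% or more, whatever share of single replicates reach that level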
GSIS activator: GLuc luminescence reporter in INS-1E cells, primary screen for activators of glucose-dependent secretion of insulin | AID 743287 | activation, % at 16.6 µM | actives 0.61% (n = 370,000) | INS-1E GLuc reporter insulin secretion, 2-3 h;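 active means lowest replicate activation of at least 40%, so every replicate reaches that level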;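 further: 0% = median of neutral control wells and 100% = median of IBMX positive control wells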
ERp5 block: ERp5 (human) disulfide isomerase inhibition; Q15084; actives 0.05% (n = 350,000); ERp5 insulin aggregation, absorbance 650 nm, 90 min; inhibition, % at 9.99 µM; AID 651711;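 active means mean replicate inhibition above about 25%, with every replicate also reaching it, limit read from the data, passing the limit was not always enough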
S100A4 inh HTS: blocks human S100A4 binding to myosin IIA peptide; inhibition, % at 10.7 µM; actives 0.14% (n = 360,000); S100A4/TAMRA-MyoIIA peptide fluorescence polarization; AID 652163; P26447;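 active means mean inhibition of at least 70% across replicates, with every replicate also reaching that level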
Target sequence (P26447 whole entry, looked up): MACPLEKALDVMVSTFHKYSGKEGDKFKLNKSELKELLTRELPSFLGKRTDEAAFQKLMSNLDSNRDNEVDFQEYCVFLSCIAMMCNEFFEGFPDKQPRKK
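Material: S100A4 monomer protein | Medium: HEPES pH 7.2 with CaCl2, KCl, NaCl, DTT, Triton | Reagent: Labelled myosin peptide probe, 5 nM | Doses: One dose per compound | Times: 5 min incubation before reading | Benchmarks: Neutral control DMSO, positive control TFP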
SIRT5 inh: inhibitors of human sirtuin-5 desuccinylase; actives 1.1% (n = 330,000); Purified SirT5, succinyl-peptide AMC, trypsin-coupled fluorescence; AID 652115; inhibition, % at 15 µM; Q9NXA8; in the data active means inhibition above about 15%
Target sequence (Q9NXA8 whole entry, looked up): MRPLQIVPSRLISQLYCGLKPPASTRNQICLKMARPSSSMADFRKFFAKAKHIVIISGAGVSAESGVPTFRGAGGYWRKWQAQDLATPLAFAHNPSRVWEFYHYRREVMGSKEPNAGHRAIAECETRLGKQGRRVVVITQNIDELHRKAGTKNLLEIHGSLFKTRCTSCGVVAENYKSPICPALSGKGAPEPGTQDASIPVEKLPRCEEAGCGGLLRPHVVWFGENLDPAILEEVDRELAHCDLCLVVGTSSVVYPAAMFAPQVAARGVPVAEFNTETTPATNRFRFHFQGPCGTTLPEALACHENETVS
An asterisk follows results filed as active; nt = no result given; + = active, no number; ! = repeats disagree. A selection: hits, their analogues and other compounds. The true share with any hit is near 1.5%.

SMILES	PDI turbidity	GSIS activator	ERp5 block	S100A4 inh HTS	SIRT5 inh
COc1ccc(S(=O)(=O)N2CCCCC2)cc1NC(=O)C1CC1C (stereo not drawn)	-3.7	40.5*	-8.3	-4.6	-1.2
Cc1ccc(S(=O)(=O)N(CC(=O)Nc2ccc(F)cc2)C(=O)N2CCN(C)CC2)cc1	-0.1	14.3	-3.0	9.5	6.2
CCn1cc(C(=O)O)c(=O)c2cnc(N3CCN(C(=S)Nc4ccccc4Cl)CC3)nc21	2.2	2.6	2.2	6.7	15.9*
O=C(C[C@H]1C[C@H]2c3cc(NS(=O)(=O)c4ccccc4)ccc3O[C@H]2[C@H](CO)O1)NC1CCCC1	nt	-10.4	-5.3	-4.1	-4.1
O=C(CCCN1C(=O)/C(=C\c2ccco2)SC1=S)Nc1ccc(O)cc1C(=O)O	28.1	5.2	-0.8	-22.8	39.9*
Nc1nc(N)c2cc(Sc3ccc(Cl)cc3)ccc2n1	20.6	186.8*	5.2	-1.2	-15.2
O=C(Cn1nnc(-c2ccccc2)n1)N=Nc1c(O)[nH]c2ccccc12	-12.9	92.8*	nt	nt	nt
Cc1noc(C)c1S(=O)(=O)N(C)C[C@@H]1Oc2ccc(NC(=O)Cn3cnnn3)cc2C(=O)N([C@@H](C)CO)C[C@@H]1C	nt	11.1	-0.8	4.7	23.1*
CC(C)c1cc(C(C)C)n2nc(N)nc2n1	9.6	89.4*	1.7	-3.2	-3.1
CO[C@H]1CN(C)C(=O)c2ccc(NC(C)=O)cc2OC[C@H](C)N(Cc2cncnc2)C[C@@H]1C	nt	8.4	nt	nt	nt
C[C@@H]1CN([C@@H](C)CO)C(=O)c2cc(NS(=O)(=O)c3cccs3)ccc2O[C@@H](C)CCCCO[C@H]1CN(C)Cc1ccc(C(F)(F)F)cc1	nt	-23.9	-9.0	3.3	14.9
C[C@H]1CN([C@@H](C)CO)C(=O)c2cc(NS(C)(=O)=O)ccc2O[C@@H]1CN(C)Cc1ccc(Oc2ccccc2)cc1	nt	-15.9	4.0	5.4	-1.5
CN1c2ccc(-c3ccccc3)cc2[C@H]2[C@H](CCN2C(=O)c2ccccc2)[C@H]1CO	nt	-10.3	9.6	22.4	nt
Cc1cccc(Cl)c1NC(=O)NCCCN1CCOCC1	nt	13.2	-4.8	-3.5	nt
CC(=O)c1c(C)oc2ccc(NS(=O)(=O)c3ccc(F)cc3C)cc12	-11.6	223.3*	0.4	3.9	2.5
CN1CCN(NC(=O)c2cccc(S(=O)(=O)N3CCCCCC3)c2)CC1	-0.6	58.1*	8.8	-4.6	-2.8
CCCC#Cc1ccc2c(c1)O[C@@H](CN(C)CC1CCOCC1)[C@H](C)CN([C@H](C)CO)S2(=O)=O	nt	9.4	-6.8	-6.4	23.5*
CCCNC(=O)N1CC2(C1)CN(C(=O)c1cccnc1)[C@@H](CO)c1[nH]c3cc(OC)ccc3c12	nt	10.7	-3.6	5.7	-2.3
C[C@H](CO)N1C[C@H](C)[C@@H](CN(C)Cc2ccc(C(F)(F)F)cc2)Oc2c(NC(=O)c3nc4ccccc4s3)cccc2C1=O	nt	5.1	-0.7	3.4	15.6*
O=C(C[C@@H]1C=C[C@H](NC(=O)Nc2ccc(C(F)(F)F)cc2)[C@H](CO)O1)NCc1ccccn1	nt	1.8	-1.0	19.2	3.8
COc1ccc(C2=NN(c3ccc(C(=O)O)cc3)C(c3ccc(OC)c(OC)c3)C2)cc1 (stereo not drawn)	8.2	53.1*	-1.0	-8.3	-40.5
COc1cc(SC)ccc1C(=O)Nc1cccc(S(=O)(=O)NC2=NCCC2)c1	-5.6	1.1	2.5	4.7	15.3*
O=C1CN(C(=O)COc2cccc(F)c2)c2ccccc2N1	nt	12.6	4.4	-4.3	18.2*
CCCNC(=O)N(C)C[C@H]1Oc2cc(C#C[C@H](C)O)ccc2S(=O)(=O)N([C@@H](C)CO)C[C@@H]1C	nt	-1.6	0.8	-8.6	18.1*
COc1ccc(N2CCN(C(=O)[C@@H](NC(=O)c3ccccc3Cl)C(C)C)CC2)cc1	-4.4	-16.5	1.5	-2.1	16.4*
SMILES	PDI turbidity	GSIS activator	ERp5 block	S100A4 inh HTS	SIRT5 inh
C[C@@H]1CN([C@H](C)CO)C(=O)c2cccc(NC(=O)c3nc4ccccc4s3)c2O[C@@H]1CN(C)Cc1ccccc1	nt	-3.7	-3.0	7.8	5.0
C[C@H]1CN([C@@H](C)CO)S(=O)(=O)c2ccc(C#CC3CCCCC3)cc2O[C@@H]1CN(C)Cc1cccnc1	nt	nt	15.1	-6.7	18.2*
O=c1c(-c2ccccc2)c(O)c2c(n1-c1ccccc1)CCCC2	-5.4	10.5	nt	nt	nt
Cc1ccc(S(=O)(=O)N(C)C[C@H]2OCCCC[C@@H](C)Oc3ccc(NS(=O)(=O)c4cccs4)cc3C(=O)N([C@@H](C)CO)C[C@H]2C)cc1	nt	-4.8	0.2	1.1	11.1
CCNC(=S)NNC(=O)CCc1nc2cc(Cl)ccc2n(Cc2ccccc2)c1=O	2.4	10.4	4.1	5.2	3.1
COc1ccc(C(=O)C2CCCN(C(=O)c3n[nH]c4c3CCCC4)C2)cc1OC (stereo not drawn)	-0.3	66.6*	-0.8	-0.8	-22.5
O=C(CCCC(=O)c1ccccc1)NCc1ccccc1	-3.9	40.0*	0.5	2.7	-4.3
COc1ccc(C=CC(=O)c2ccc3cc(OC)c(OC)cc3c2)cc1OC	-23.4	nt	10.2	4.9	nt
O=C(Nc1ccccc1)N[C@H]1CC[C@H](CCn2cc(C3(O)CCCC3)nn2)O[C@@H]1CO	nt	-12.6	4.1	6.9	11.7
O=C(c1cccc(Cl)c1)N1CCCC(C(=O)N2CCCCCC2)C1 (stereo not drawn)	3.9	nt	nt	nt	nt
CO[C@@H]1CN(C)C(=O)c2cc(NC(=O)C3CC3)ccc2OC[C@H](C)N(CCC(F)(F)F)C[C@@H]1C	nt	9.7	-4.3	-5.4	-5.1
CO[C@@H]1CN(C)C(=O)c2ccc(NC(=O)c3ccc(F)cc3)cc2OC[C@H](C)N(C)C[C@@H]1C	nt	9.4	1.6	0.9	-13.6
COc1ccc(C(=O)c2sc3nc(-c4ccccc4)ccc3c2N)cc1OC	-3.6	nt	nt	nt	nt
Cc1cccc(C)c1NC(=O)N1CCCCCCC1	3.6	-3.5	0.8	-5.3	28.4*
Cc1ccc(NC(=O)CN2CCOCC2)cc1Cl	-3.4	nt	-4.6	-3.5	25.3*
